In publication PMC3992999 (Journal of chromatography. B, Analytical technologies in …, 2011):

How the values were obtained:
sigma receptors = conditions: cited from earlier work
effects of cocaine = conditions: cited from earlier work
[1] = stability of stock solutions; type: physicochemical
sigma-2 receptors = conditions: sigma-1 and sigma-2 in the nanomolar and subnanomolar range; cited from earlier work
[2] = stability of CM156 in rat plasma QC samples under various storage conditions; type: in vitro ADME; conditions: for stability in rat plasma: 10, 400 and 3000 ng/mL
Method in brief: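 Blank rat plasma was spiked to QC levels of 10, 400 and 3000 ng/mL, six replicates each. Conditions were three freeze–thaw cycles (−20 °C 24 h, thaw at room temperature, refreeze 12–24 h), room temperature for 12 h, −20 °C for 1 month, and autosampler reinjection after 24 h at 25 °C. Samples were chloroform-extracted with aripiprazole internal standard, analysed by UPLC/MS, and compared with fresh QCs.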

[3] = pilot intravenous pharmacokinetic study in rats; type: in vivo; conditions: male, Sprague-Dawley, rat, plasma, 5 mg/kg
Method in brief: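 Six male Sprague-Dawley rats (180–200 g) with right jugular vein cannulas, fasted 12 h before and 4 h after dosing. Single 5 mg/kg i.v. bolus in saline (0.2 µm filtered) via cannula, flushed with heparinized saline. Plasma from centrifuged blood (10,000 × g, 20 min, 4 °C) held at −20 °C. Chloroform extraction with aripiprazole internal standard. HILIC UPLC/MS in SIR mode (m/z 390; IS 448). Mean ± SD, n = 6.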

sigma-1 receptors = conditions: sigma-1 and sigma-2 in the nanomolar and subnanomolar range; cited from earlier work
[4] = system: cocaine induced behaviors; conditions: cited from earlier work
[5] = rat plasma, long term for 30 days (−20 °C), spiked 10 ng/mL
[6] = rat plasma, long term for 30 days (−20 °C), spiked 400 ng/mL
[7] = rat plasma, short term for 12 h (25 °C), spiked 10 ng/mL
[8] = rat plasma, short term for 12 h (25 °C), spiked 400 ng/mL
[9] = rat plasma, three freeze thaw cycles, spiked 400 ng/mL
[10] = rat plasma, three freeze thaw cycles, spiked 3000 ng/mL
[11] = reconstituted samples, auto sampler for 24 h (25 °C), spiked 10 ng/mL
[12] = reconstituted samples, auto sampler for 24 h (25 °C), spiked 400 ng/mL
[13] = reconstituted samples, auto sampler for 24 h (25 °C), spiked 3000 ng/mL

**Q.** With `COC(=O)[C@H]1[C@@H](OC(=O)c2ccccc2)C[C@@H]2CC[C@H]1N2C` [cocaine] as the molecule, how does the “affinity for sigma receptors” value (sigma receptors) read?
**A.** about 2 µm

**Q.** With `CN(CCc1ccc(Cl)c(Cl)c1)CCN1CCCC1` [BD 1008] as the molecule, how does the convulsions of cocaine (effects of cocaine) read?
**A.** attenuation

**Q.** What about the “locomotor stimulant effects of cocaine” value (effects of cocaine) of the same molecule?
**A.** blockade

**Q.** What about the “rewarding effects of cocaine” value (effects of cocaine) of the same molecule?
**A.** attenuation

**Q.** What does the source list for `S=c1sc2ccccc2n1CCCCN1CCN(C2CCCCC2)CC1` [CM156, 3-(4-(4-cyclohexylpiperazin-1-yl)butyl)benzo[d]thiazole-2(3H)-thione]?
**A.** stock solution stability ([1]; one week at −20 °C): stable; time stock solution is stable ([1]; room temperature): at least 6 h; affinity for sigma-2 receptors (sigma-2 receptors): high affinity; stability in rat plasma ([2]; during three freeze/thaw cycles): stable; Measured concentration [2, 5]: 11.2 ± 0.9 ng/mL; RE (relative error) [2, 5]: 12.8%; Measured concentration [2, 6]: 394.8 ± 17.8 ng/mL; RE (relative error) [2, 6]: −1.3%; Measured concentration ([2]; rat plasma, long term for 30 days (−20 °C), spiked 3000 ng/mL): 2879.4 ± 243.1 ng/mL; Measured concentration [2, 7]: 8.6 ± 0.7 ng/mL; RE (relative error) [2, 7]: −12.3%; Measured concentration [2, 8]: 403.6 ± 9.2 ng/mL; RE (relative error) [2, 8]: 2.3%; Measured concentration ([2]; rat plasma, short term for 12 h (25 °C), spiked 3000 ng/mL): 2879.4 ± 145.2 ng/mL; Measured concentration ([2]; rat plasma, three freeze thaw cycles, spiked 10 ng/mL): 9.2 ± 1.1 ng/mL; Measured concentration [2, 9]: 406.4 ± 8.8 ng/mL; RE (relative error) [2, 9]: 1.6%; Measured concentration [2, 10]: 2879.4 ± 209.8 ng/mL; RE (relative error) [2, 10]: −4.0%; Measured concentration [2, 11]: 10.0 ± 0.2 ng/mL; RE (relative error) [2, 11]: 2.2%; Measured concentration [2, 12]: 404.4 ± 4.7 ng/mL; RE (relative error) [2, 12]: 1.1%; Measured concentration [2, 13]: 2901.1 ± 59.2 ng/mL; RE (relative error) [2, 13]: −3.3%; stability in rat plasma ([2]; stored at room temperature for 12 h): stable; stability in rat plasma ([2]; stored at −20 °C for 1 month): stable; stability in reconstituted samples ([2]; stored for 24 h in the autosampler at 25 °C): stable; AUC(0-inf) [3]: 802 ng·h/mL; Cmax [3]: 1300 ± 200 ng/mL; MRT [3]: 1.5 h; Vd [3]: 9.6 ± 1.4 L/kg; clearance [3]: 103 mL/min/kg; half-life ([3]; Elimination half-life (t1/2), rats, single intravenous dose of 5 mg/kg, n = 6, mean ± SD): 1.1 ± 0.4 h; affinity for sigma-1 receptors (sigma-1 receptors): high affinity; cocaine induced place conditioning behaviors [4]: significantly attenuate; expression of cocaine induced behavioral sensitization [4]: significantly attenuate
